Results taken from ChEMBL document CHEMBL1125281, “Identification and synthesis of a receptor binding site of human anaphylatoxin C5a” (J Med Chem, 1991).
Where a SMILES comes first, the peptide text is derived from it. Bridges are numbered along the chain shown (N, C = ends). The star is where a group is joined. Acm = CC(=O)NC*

How the values were obtained:
[1] = target: T1, C5a anaphylatoxin chemotactic receptor 1 (Homo sapiens, UniProt P21730); assay: Inhibition of [125I]C5a binding to anaphylatoxin chemotactic receptor of PMNL membranes
T1 sequence (P21730 whole entry): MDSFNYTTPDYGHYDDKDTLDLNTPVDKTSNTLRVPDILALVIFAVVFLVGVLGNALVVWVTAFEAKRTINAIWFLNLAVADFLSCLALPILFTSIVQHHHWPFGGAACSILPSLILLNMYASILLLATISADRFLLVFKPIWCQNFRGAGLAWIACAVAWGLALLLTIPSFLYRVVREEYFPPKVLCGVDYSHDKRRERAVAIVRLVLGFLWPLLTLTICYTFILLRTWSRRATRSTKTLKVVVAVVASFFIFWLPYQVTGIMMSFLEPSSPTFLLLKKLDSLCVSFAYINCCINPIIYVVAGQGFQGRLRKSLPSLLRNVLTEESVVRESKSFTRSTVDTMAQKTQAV

[2] = target: T1, C5a anaphylatoxin chemotactic receptor 1; assay: Inhibition of [125I]C5a binding to anaphylatoxin chemotactic receptor of PMNL cells; assay type: cell-based
How it was run: (§1)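 Intact human PMNL isolated from peripheral blood by one-step density centrifugation. Cells incubated 20 min at 23 °C with [125I]C5a (1 × 10⁻⁹ M), test peptide and protease inhibitors. Cells separated from free ligand by centrifugation through silicone oil at 10000g; pellet γ counts read.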

[3] = target: T1, C5a anaphylatoxin chemotactic receptor 1; assay: Inhibition of [125I]-C5a anaphylatoxin chemotactic receptor binding to PMNL membranes.
[4] = target: T1, C5a anaphylatoxin chemotactic receptor 1; assay: Inhibition of [125I]C5a binding to C5a anaphylatoxin chemotactic receptor in PMNL intact cells; inactive; assay type: cell-based; how it was run: as §1

SMILES	Ki [1]	Ki [2]	Ki [3]	Ki [4]
CC(=O)NCSC[C@H](NC(=O)[C@H](C)NC(=O)[C@H](CCCCN)NC(=O)[C@H](CCCCN)NC(=O)[C@@H](NC(=O)[C@@H](NC(=O)[C@@H](N)CO)C(C)C)C(C)C)C(=O)N[C@@H](Cc1ccc(O)cc1)C(=O)N[C@@H](CC(=O)O)C(=O)NCC(=O)N[C@@H](C)C(=O)O (H-SVVKKAC(Acm)YDGA-OH)	Not Active	Not Active		
CC[C@H](C)[C@@H]1NC(=O)[C@H](CCC(=O)O)NC(=O)[C@H](CCC(=O)O)NC(=O)[C@@H](NC(=O)[C@H](CCCCN)NC(=O)[C@H](CCCCN)NC(=O)[C@H](CCC(N)=O)NC(=O)[C@H](CC(C)C)NC(=O)[C@@H](N)[C@@H](C)O)CSSC[C@@H](C(=O)N[C@@H](Cc2ccc(O)cc2)C(=O)N[C@@H](CC(=O)O)C(=O)NCC(=O)N[C@@H](C)C(=O)O)NC(=O)[C@H](C)NC(=O)[C@H](CCCCN)NC(=O)[C@H](CCCCN)NC(=O)[C@H](C(C)C)NC(=O)[C@H](C(C)C)NC(=O)[C@H](CO)NC(=O)[C@H](Cc2c[nH]cn2)NC(=O)[C@H](CCCCN)NC(=O)[C@H](Cc2ccc(O)cc2)NC(=O)[C@H](CCCCN)NC(=O)[C@H](C)NC(=O)[C@H](C)NC1=O (H-TLQKKCEEIAAKYKHSVVKKACYDGA-OH; disulfide 6-22)	Not Active	Not Active		
CC(C)[C@H](NC(=O)[C@H](CO)NC(=O)[C@H](Cc1c[nH]cn1)NC(=O)[C@@H](N)CCCCN)C(=O)N[C@H](C(=O)N[C@@H](CCCCN)C(=O)N[C@@H](CCCCN)C(=O)O)C(C)C (H-KHSVVKK-OH)	Not Active	Not Active		
CC[C@H](C)[C@H](NC(=O)[C@H](CC(N)=O)NC(=O)[C@H](C)NC(=O)[C@H](CCCN=C(N)N)NC(=O)[C@H](CC(C)C)NC(=O)[C@H](CCC(N)=O)NC(=O)[C@H](CO)NC(=O)[C@H](C)NC(=O)[C@@H](NC(=O)[C@@H](NC(=O)[C@H](CCSC)NC(C)=O)C(C)C)C(C)C)C(=O)N[C@@H](CO)C(=O)N[C@@H](Cc1c[nH]cn1)C(=O)N[C@@H](CCCCN)C(=O)N[C@@H](CC(=O)O)C(=O)N[C@@H](CCSC)C(=O)N[C@@H](CCC(N)=O)C(=O)N[C@@H](CC(C)C)C(=O)NCC(=O)N[C@@H](CCCN=C(N)N)C(=O)O (Ac-MVVASQLRANISHKDMQLGR-OH)		Not Active		
CC[C@H](C)[C@H](NC(=O)[C@H](CCCN=C(N)N)NC(=O)[C@H](C)NC(=O)[C@@H](N)CSCNC(C)=O)C(=O)N[C@@H](CO)C(=O)N[C@@H](CC(C)C)C(=O)NCC(=O)N1CCC[C@H]1C(=O)N[C@@H](CCCN=C(N)N)C(=O)N[C@@H](CCSC)C(=O)N[C@@H](CSCNC(C)=O)C(=O)N[C@@H](CCCCN)C(=O)O (H-C(Acm)ARISLGPRMC(Acm)K-OH)	Not Active	Not Active		
CC[C@H](C)[C@H](NC(=O)[C@H](CC(N)=O)NC(=O)[C@H](C)NC(=O)[C@H](CCCNC(=N)N)NC(=O)[C@H](CC(C)C)NC(=O)[C@H](CCC(N)=O)NC(=O)[C@H](CO)NC(=O)[C@H](C)NC(=O)[C@@H](NC(=O)[C@@H](NC(=O)[C@H](CCSC)NC(C)=O)C(C)C)C(C)C)C(=O)N[C@@H](CO)C(=O)N[C@@H](Cc1cnc[nH]1)C(=O)N[C@@H](CCCCN)C(=O)N[C@@H](CC(=O)O)C(=O)N[C@@H](CCSC)C(=O)N[C@@H](CCC(N)=O)C(=O)N[C@@H](CC(C)C)C(=O)NCC(=O)N[C@@H](CCCNC(=N)N)C(=O)O (Ac-MVVASQLRANISHKDMQLGR-OH)			50 µM	
CSCC[C@H](NC(=O)[C@H](CC(=O)O)NC(=O)[C@H](CCCCN)NC(=O)[C@H](Cc1c[nH]cn1)NC(C)=O)C(=O)N[C@@H](CCC(N)=O)C(=O)N[C@@H](CC(C)C)C(=O)NCC(=O)N[C@@H](CCCN=C(N)N)C(=O)O (Ac-HKDMQLGR-OH)				Not Active
CC(C)C[C@H](NC(=O)[C@H](CCC(N)=O)NC(=O)[C@H](CO)NC(=O)[C@H](C)NC(=O)[C@@H](NC(=O)[C@@H](NC(=O)[C@H](C)N)C(C)C)C(C)C)C(=O)N[C@@H](CCCN=C(N)N)C(=O)O (H-AVVASQLR-OH)	Not Active	Not Active		
CC[C@H](C)[C@H](N)C(=O)N[C@@H](CO)C(=O)N[C@@H](Cc1c[nH]cn1)C(=O)N[C@@H](CCCCN)C(=O)N[C@@H](CC(=O)O)C(=O)N[C@@H](CCSC)C(=O)N[C@@H](CCC(N)=O)C(=O)N[C@@H](CC(C)C)C(=O)NCC(=O)N[C@@H](CCCN=C(N)N)C(=O)O [ISHKDMQLGR] (H-ISHKDMQLGR-OH)				Not Active
CC[C@H](C)[C@H](NC(=O)[C@H](CC(N)=O)NC(=O)[C@H](C)NC(=O)[C@H](CCCN=C(N)N)NC(=O)[C@H](CC(C)C)NC(=O)[C@H](CCC(N)=O)NC(=O)[C@@H](N)CO)C(=O)N[C@@H](CO)C(=O)N[C@@H](Cc1c[nH]cn1)C(=O)N[C@@H](CCCCN)C(=O)N[C@@H](CC(=O)O)C(=O)N[C@@H](CCSC)C(=O)N[C@@H](CCC(N)=O)C(=O)N[C@@H](CC(C)C)C(=O)NCC(=O)N[C@@H](CCCN=C(N)N)C(=O)O (H-SQLRANISHKDMQLGR-OH)		Not Active		
CC[C@H](C)[C@H](NC(=O)[C@H](CCCNC(=N)N)NC(=O)[C@H](C)NC(=O)[C@H](C)NC(=O)[C@H](CCCNC(=N)N)NC(=O)[C@H](CCC(N)=O)NC(=O)[C@H](CCC(=O)O)NC(=O)[C@H](CSCNC(C)=O)NC(=O)[C@@H](NC(C)=O)[C@@H](C)O)C(=O)N[C@@H](CO)C(=O)N[C@@H](CC(C)C)C(=O)O (Ac-TC(Acm)EQRAARISL-OH)	Not Active	Not Active		
CC(C)[C@H](NC(=O)[C@H](C)NC(=O)[C@H](C)NC(=O)CNC(=O)[C@H](CC(=O)O)NC(=O)[C@H](Cc1ccc(O)cc1)NC(=O)[C@H](C)NC(=O)[C@H](C)NC(=O)[C@H](CCCCN)NC(=O)[C@H](CCCCN)NC(=O)[C@@H](NC(=O)[C@@H](NC(=O)[C@H](CO)NC(=O)[C@@H](N)Cc1c[nH]cn1)C(C)C)C(C)C)C(=O)N[C@@H](CC(N)=O)C(=O)N[C@@H](CC(N)=O)C(=O)N[C@@H](CC(=O)O)C(=O)N[C@@H](CCC(=O)O)C(=O)O (H-HSVVKKAAYDGAAVNNDE-OH)	Not Active	Not Active		
CC(=O)N[C@@H](C)C(=O)N[C@@H](C)C(=O)N[C@@H](CCCCN)C(=O)N[C@@H](Cc1ccc(O)cc1)C(=O)N[C@@H](CCCCN)C(=O)N[C@@H](Cc1c[nH]cn1)C(=O)N[C@@H](CO)C(=O)N[C@H](C(=O)N[C@H](C(=O)N[C@@H](CCCCN)C(=O)N[C@@H](CCCCN)C(=O)O)C(C)C)C(C)C (Ac-AAKYKHSVVKK-OH)	Not Active	Not Active		
CC(C)[C@@H]1NC(=O)[C@H](CO)NC(=O)[C@H](Cc2c[nH]cn2)NC(=O)[C@H](CCCCN)NC(=O)[C@H](Cc2ccc(O)cc2)NC(=O)[C@H](CCCCN)NC(=O)[C@H](C)NC(=O)[C@@H](N)CSSC[C@@H](C(=O)O)NC(=O)[C@H](C(C)C)NC1=O (H-CAKYKHSVVC-OH; disulfide 1-10)	Not Active	Not Active		
CC[C@H](C)[C@H](NC(=O)[C@H](CCC(=O)O)NC(=O)[C@H](CCC(=O)O)NC(=O)[C@@H](NC(=O)[C@H](CCCCN)NC(=O)[C@H](CCCCN)NC(=O)[C@H](CCC(N)=O)NC(=O)[C@H](CC(C)C)NC(=O)[C@@H](N)[C@@H](C)O)[C@@H](C)CC)C(=O)N[C@@H](C)C(=O)N[C@@H](C)C(=O)N[C@@H](CCCCN)C(=O)N[C@@H](Cc1ccc(O)cc1)C(=O)N[C@@H](CCCCN)C(=O)O (H-TLQKKIEEIAAKYK-OH)	Not Active	Not Active		
